Assay results from ChEMBL document CHEMBL1828575, “Design, synthesis and antiproliferative activities of biarylolefins based on polyhydroxylated and carbohydrate scaffolds” (Eur J Med Chem, 2011).

What was measured:
Type in all cases: functional
PC-3 = test: Antitumor activity against human PC3 cells after 48 hrs by SRB assay; conditions: PC-3, 48 h
Method in brief: (§1)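 NCI60 panel in RPMI 1640 with 5% FBS and 2 mM L-glutamine. Cells were plated at 5000–40,000/well by doubling time, held 24 h, then time-zero plates were TCA-fixed. Five concentrations (10-fold or half-log dilutions of DMSO stocks) were applied for 48 h at 37 °C, 5% CO2. Cells were fixed with cold TCA (10% final adherent, 16% suspension) and stained with 0.4% SRB. Bound dye was dissolved in 10 mM Tris and read at 515 nm. GI50, TGI and LC50 were calculated per line.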

NCI-H460 = test: Antitumor activity against human NCI-H460 cells after 48 hrs by SRB assay; conditions: NCI-H460, 48 h; method in brief: as §1
CCRF-CEM [1] = test: Cytotoxicity against human CCRF-CEM cells assessed as cellular growth at 10 uM after 48 hrs by SRB assay
Method in brief: (§2)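 NCI60 single-dose screen of cells in RPMI 1640 with 5% FBS and 2 mM L-glutamine, preincubated 24 h at 37 °C, 5% CO₂. Cells were then exposed 48 h to compound added from DMSO stock. TCA-fixed, stained with 0.4% SRB in 1% acetic acid, dye solubilised in 10 mM Tris base and read at 515 nm. Growth is given as percent of untreated control.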

IGROV-1 = test: Antitumor activity against human IGROV1 cells after 48 hrs by SRB assay; conditions: IGROV-1, 48 h; method in brief: as §1
EKVX = test: Antitumor activity against human EKVX cells after 48 hrs by SRB assay; method in brief: as §1
MDA-MB-468 = test: Antitumor activity against human MDA-MB-468 cells after 48 hrs by SRB assay; conditions: MDA-MB-468, 48 h; method in brief: as §1
OVCAR-5 = test: Cytotoxicity against human OVCAR5 cells assessed as cellular growth at 10 uM after 48 hrs by SRB assay
Method in brief: (§3)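 NCI-60 panel lines grown in RPMI 1640 with 5% FBS and 2 mM L-glutamine. Plated at 5000–40,000 cells/well and preincubated 24 h at 37 °C, 5% CO₂, with time-zero plates fixed in TCA. Compounds, dissolved in DMSO and diluted in medium, were applied for 48 h. Cells were TCA-fixed (10% final for adherent, 16% for suspension) and stained with 0.4% SRB in 1% acetic acid. Dye was solubilised in 10 mM Tris base and read at 515 nm; growth was expressed as a percentage of untreated control.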

SK-MEL-2 = test: Antitumor activity against human SK-MEL-2 cells after 48 hrs by SRB assay; conditions: SK-MEL-2, 48 h
Method in brief: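 NCI60 panel cells grown in RPMI 1640 with 5% FBS and 2 mM L-glutamine, plated at 5000–40,000 cells/well and preincubated 24 h at 37 °C, 5% CO₂. Compound was added from DMSO at five concentrations, 10-fold or 1/2 log dilutions, then incubated 48 h.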

786-0 = test: Cytotoxicity against human 786-0 cells assessed as cellular growth at 10 uM after 48 hrs by SRB assay; method in brief: as §2
NCI/ADR-RES = test: Cytotoxicity against human NCI/ADR-RES cells assessed as cellular growth at 10 uM after 48 hrs by SRB assay; method in brief: as §3
HL-60(TB) = test: Antitumor activity against human HL-60(TB) cells after 48 hrs by SRB assay; conditions: HL-60, 48 h
Method in brief: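 NCI60 screen: cells grown in RPMI 1640 with 5% FBS and 2 mM L-glutamine, plated at 5000–40,000 cells/well by doubling time, preincubated 24 h at 37 °C with 5% CO2. Compounds were diluted from DMSO stocks and given for 48 h, at five concentrations for dose response. A time-zero plate was TCA-fixed. Cells were TCA-fixed, stained with 0.4% SRB and read at 515 nm, with growth expressed relative to untreated controls.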

OVCAR-8 = test: Antitumor activity against human OVCAR8 cells after 48 hrs by SRB assay; conditions: OVCAR-8, 48 h; method in brief: as §1
CCRF-CEM [2] = test: Antitumor activity against human CCRF-CEM cells after 48 hrs by SRB assay; method in brief: as §1
MOLT-4 = test: Cytotoxicity against human MOLT4 cells assessed as cellular growth at 10 uM after 48 hrs by SRB assay; method in brief: as §3
K562 = test: Cytotoxicity against human K562 cells assessed as cellular growth at 10 uM after 48 hrs by SRB assay; method in brief: as §2
NCI-H322M = test: Cytotoxicity against human NCI-H322M cells assessed as cellular growth at 10 uM after 48 hrs by SRB assay; method in brief: as §3
NCI-H226 [3] = test: Antitumor activity against human NCI-H226 cells after 48 hrs by SRB assay; conditions: NCI-H226, 48 h; method in brief: as §1
NCI-H226 [4] = test: Cytotoxicity against human NCI-H226 cells assessed as cellular growth at 10 uM after 48 hrs by SRB assay; method in brief: as §3
MDA-MB-231 = test: Antitumor activity against human MDA-MB-231 cells after 48 hrs by SRB assay; conditions: MDA-MB-231, 48 h; method in brief: as §1
NCI-H522 = test: Antitumor activity against human NCI-H522 cells after 48 hrs by SRB assay; conditions: NCI-H522, 48 h; method in brief: as §1
[5] = read-out: LC50 (the source's name)
[6] = read-out: pLC50 (the source's name) (converted)

COc1cc(/C(=C2\O[C@@H]([C@H]3COC(C)(C)O3)[C@H]3OC(C)(C)O[C@@H]23)c2ccc3ccccc3c2)cc(OC)c1OC
GI50 (PC-3; read-out: GI50): 5.71 µM | CC50 (PC-3; [5]): > 100 µM | TGI (PC-3; read-out: TGI): > 100 µM | GI50 (PC-3; read-out: pGI50 (converted)): 5.75 µM | CC50 (PC-3; [6]): > 100 µM | TGI (PC-3; read-out: pTGI): > 100 µM | GI50 (NCI-H460; read-out: GI50): 4.1 µM | CC50 (NCI-H460; [5]): > 100 µM | TGI (NCI-H460; read-out: TGI): > 100 µM | GI50 (NCI-H460; read-out: pGI50 (converted)): 4.07 µM | CC50 (NCI-H460; [6]): > 100 µM | TGI (NCI-H460; read-out: pTGI): > 100 µM | Activity (CCRF-CEM [1]): 82.21% | GI50 (IGROV-1; read-out: GI50): 3.3 µM | CC50 (IGROV-1; [5]): > 100 µM | TGI (IGROV-1; read-out: TGI): > 100 µM | GI50 (IGROV-1; read-out: pGI50 (converted)): 2.82 µM | CC50 (IGROV-1; [6]): > 100 µM | TGI (IGROV-1; read-out: pTGI): > 100 µM | GI50 (EKVX; read-out: GI50): 5.59 µM | CC50 (EKVX; [5]): > 100 µM | TGI (EKVX; read-out: TGI): > 100 µM | GI50 (EKVX; read-out: pGI50 (converted)): 5.62 µM | CC50 (EKVX; [6]): > 100 µM | TGI (EKVX; read-out: pTGI): > 100 µM | GI50 (MDA-MB-468; read-out: GI50): 4.02 µM | CC50 (MDA-MB-468; [5]): > 100 µM | TGI (MDA-MB-468; read-out: TGI): 21.1 µM | GI50 (MDA-MB-468; read-out: pGI50 (converted)): 3.98 µM | CC50 (MDA-MB-468; [6]): > 100 µM | TGI (MDA-MB-468; read-out: pTGI (converted)): 20.9 µM | Activity (OVCAR-5): 38.17% | GI50 (SK-MEL-2): 1.53 µM | TGI (SK-MEL-2): 4.12 µM | CC50 (SK-MEL-2; [5]): 24.1 µM | Activity (786-0): -1.42% | Activity (NCI/ADR-RES): 25.91% | GI50 (HL-60(TB); read-out: GI50): 74.9 µM | CC50 (HL-60(TB); [5]): > 100 µM | TGI (HL-60(TB); read-out: TGI): > 100 µM | GI50 (HL-60(TB); read-out: pGI50 (converted)): 74.1 µM | CC50 (HL-60(TB); [6]): > 100 µM | TGI (HL-60(TB); read-out: pTGI (converted)): > 100 µM | GI50 (OVCAR-8; read-out: GI50): 3.69 µM | CC50 (OVCAR-8; [5]): > 100 µM | TGI (OVCAR-8; read-out: TGI): > 100 µM | GI50 (OVCAR-8; read-out: pGI50 (converted)): 4.37 µM | CC50 (OVCAR-8; [6]): > 100 µM | TGI (OVCAR-8; read-out: pTGI): > 100 µM | GI50 (CCRF-CEM [2]; read-out: GI50): 48.3 µM | CC50 (CCRF-CEM [2]; [5]): > 100 µM | TGI (CCRF-CEM [2]; read-out: TGI): > 100 µM | GI50 (CCRF-CEM [2]; read-out: pGI50 (converted)): 47.9 µM | CC50 (CCRF-CEM [2]; [6]): > 100 µM | TGI (CCRF-CEM [2]; read-out: pTGI): > 100 µM | Activity (MOLT-4): 62.4% | Activity (K562): 28.12% | Activity (NCI-H322M): 55.06% | GI50 (NCI-H226 [3]; read-out: GI50): 3.49 µM | CC50 (NCI-H226 [3]; [5]): > 100 µM | TGI (NCI-H226 [3]; read-out: TGI): 60 µM | GI50 (NCI-H226 [3]; read-out: pGI50 (converted)): 3.47 µM | CC50 (NCI-H226 [3]; [6]): > 100 µM | TGI (NCI-H226 [3]; read-out: pTGI (converted)): 60.3 µM | Activity (NCI-H226 [4]): 66.92% | GI50 (MDA-MB-231): 6.28 µM | TGI (MDA-MB-231): 69.7 µM | CC50 (MDA-MB-231; [5]): > 100 µM | GI50 (NCI-H522): 2.26 µM | TGI (NCI-H522): 6.54 µM | CC50 (NCI-H522; [5]): > 100 µM
